Assay results reported in ChEMBL document CHEMBL1156136, “Hypoxia-activated prodrugs: substituent effects on the properties of nitro seco-1,2,9,9a-tetrahydrocyclopropa[c]benz[e]indol-4-one (nitroCBI) prodrugs of DNA minor groove alkylating agents” (J Med Chem, 2009).
Activity calls are given as the source filed them. The calls are words filed in the database; no cut-off is given here.

Legend:
[1] = system: HT-29; assay: Cytotoxicity against human HT-29 cells assessed as cell kill in hypoxic condition by clonogenic assay; format: functional
Method in brief: (§1)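 Clonogenic assay on single-cell suspensions from dissociated HT29 spheroids, about 1 × 10⁶ cells/mL. Drug exposure 4 h at 37 °C under 5% CO2 in O2 or in N2. Colonies grown 14 days, methylene blue stained, >50 cells counted. Surviving fraction = PE(treated)/PE(control); C10 is the concentration giving 10% survival, from the fitted curve.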

[2] = system: HT-29; assay: Hypoxic cytotoxicity ratio, IC50 for human HT-29 cells in oxic condition to IC50 for human HT-29 cells in hypoxic condition by clonogenic assay; format: functional
[3] = system: Mus musculus; assay: Toxicity in mouse at 100 umol/kg, ip; format: organism-based; details: in vivo
[4] = system: SiHa; assay: Antitumor activity against human SiHa tumor bearing mouse assessed as log reduction of cell kill at 42 umol/kg, iv irradiated 5 mins before 15 Gy dose by cologenic assay; format: functional
Method in brief: (§2)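 SiHa xenografts grown subcutaneously (10⁷ cultured cells) in female homozygous nude CD1-Foxn1nu/nu mice, randomised at mean tumour diameter 8-10 mm. Single iv tail-vein dose, 42 μmol/kg, in 5% DMSO/20% PEG-400/75% lactate buffer pH 4.0. Given alone or 5 min after 15 Gy irradiation. Tumours excised 18 h later, enzymatically dissociated, clonogenic survivors per gram counted. Groups of 3-5 mice; ANOVA with Holm-Sidak on log data.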

[5] = system: SiHa; assay: Antitumor activity against human SiHa tumor bearing mouse assessed as cell kill at 42 umol/kg, iv; format: functional; method in brief: as §2
[6] = system: SK-OV-3; assay: Cytotoxicity against human SKOV3 cells in oxic condition after 4 hrs by sulforhodamine B assay; format: functional, cell-based; details: SK-OV-3, 4 h
Method in brief: (§3)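 Log-phase monolayers exposed to drug for 4 h under aerobic (20% O2) or anoxic (<20 ppm O2) conditions, then sulforhodamine B staining 5 days later. IC50 interpolated as concentration lowering cell density to 50% of same-plate controls. HCR = IC50(oxic)/IC50(hypoxic), mean of intraexperiment ratios. A549 P450R line is a stable transfectant with 9-fold higher cytochrome c reduction rate than parent.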

[7] = system: SK-OV-3; assay: Cytotoxicity against human SKOV3 cells in hypoxic condition after 4 hrs by sulforhodamine B assay; format: functional, cell-based; details: SK-OV-3, 4 h; method in brief: as §3
[8] = system: SK-OV-3; assay: Hypoxic cytotoxicity ratio, IC50 for human SKOV3 cells in oxic condition to IC50 for human SKOV3 cells in hypoxic condition; format: functional; method in brief: as §3
[9] = system: HT-29; assay: Cytotoxicity against human HT-29 cells in oxic condition after 4 hrs by sulforhodamine B assay; format: functional, cell-based; details: HT-29, 4 h; method in brief: as §3
[10] = system: HT-29; assay: Cytotoxicity against human HT-29 cells in hypoxic condition after 4 hrs by sulforhodamine B assay; format: functional, cell-based; details: HT-29, 4 h; method in brief: as §3
[11] = system: HT-29; assay: Hypoxic cytotoxicity ratio, IC50 for human HT-29 cells in oxic condition to IC50 for human HT-29 cells in hypoxic condition; format: functional; method in brief: as §3
[12] = system: HCT-116; assay: Cytotoxicity against human HCT116 cells in oxic condition after 4 hrs by sulforhodamine B assay; format: functional, cell-based; details: HCT-116, 4 h; method in brief: as §3
[13] = system: HCT-116; assay: Cytotoxicity against human HCT116 cells in hypoxic condition after 4 hrs by sulforhodamine B assay; format: functional, cell-based; details: HCT-116, 4 h; method in brief: as §3
[14] = system: HCT-116; assay: Hypoxic cytotoxicity ratio, IC50 for human HCT116 cells in oxic condition to IC50 for human HCT116 cells in hypoxic condition; format: functional; method in brief: as §3
[15] = system: C-33-A; assay: Cytotoxicity against human C33A cells in oxic condition after 4 hrs by sulforhodamine B assay; format: functional, cell-based; method in brief: as §3
[16] = system: C-33-A; assay: Cytotoxicity against human C33A cells in hypoxic condition after 4 hrs by sulforhodamine B assay; format: functional, cell-based; method in brief: as §3
[17] = system: C-33-A; assay: Hypoxic cytotoxicity ratio, IC50 for human C33A cells in oxic condition to IC50 for human C33A cells in hypoxic condition; format: functional; method in brief: as §3
[18] = system: SiHa; assay: Cytotoxicity against human SiHa cells in oxic condition after 4 hrs by sulforhodamine B assay; format: functional, cell-based; method in brief: as §3
[19] = system: SiHa; assay: Cytotoxicity against human SiHa cells in hypoxic condition after 4 hrs by sulforhodamine B assay; format: functional, cell-based; method in brief: as §3
[20] = system: SiHa; assay: Hypoxic cytotoxicity ratio, IC50 for human SiHa cells in oxic condition to IC50 for human SiHa cells in hypoxic condition; format: functional; method in brief: as §3
[21] = system: A549; assay: Cytotoxicity against human A549 cells in oxic condition after 4 hrs by sulforhodamine B assay; format: functional, cell-based; details: A549, 4 h; method in brief: as §3
[22] = system: A549; assay: Cytotoxicity against human A549 cells in hypoxic condition after 4 hrs by sulforhodamine B assay; format: functional, cell-based; details: A549, 4 h; method in brief: as §3
[23] = system: A549; assay: Hypoxic cytotoxicity ratio, IC50 for human A549 cells in oxic condition to IC50 for human A549 cells in hypoxic condition; format: functional; method in brief: as §3
[24] = system: A549; assay: Cytotoxicity against human A549 cells overexpressing human NADPH/cytochrome P450 oxidoreductase in oxic condition after 4 hrs by sulforhodamine B assay; format: functional, cell-based; details: A549, 4 h; method in brief: as §3
[25] = system: A549; assay: Cytotoxicity against human A549 cells overexpressing human NADPH/cytochrome P450 oxidoreductase in hypoxic condition after 4 hrs by sulforhodamine B assay; format: functional, cell-based; details: A549, 4 h; method in brief: as §3
[26] = system: A549; assay: Hypoxic cytotoxicity ratio, IC50 for oxic condition to IC50 for hypoxic condition in human A549 cells overexpressing human NADPH/cytochrome P450 oxidoreductase; format: functional; method in brief: as §3
[27] = Cytotoxicity against human H1299 cells in oxic condition after 4 hrs by sulforhodamine B assay; format: functional, cell-based; details: NCI-H1299, 4 h; method in brief: as §3
[28] = Cytotoxicity against human H1299 cells in hypoxic condition after 4 hrs by sulforhodamine B assay; format: functional, cell-based; details: NCI-H1299, 4 h; method in brief: as §3
[29] = Hypoxic cytotoxicity ratio, IC50 for human H1299 cells in oxic condition to IC50 for human H1299 cells in hypoxic condition; format: functional, NCI-H1299; method in brief: as §3
[30] = system: NCI-H460; assay: Cytotoxicity against human H460 cells in oxic condition after 4 hrs by sulforhodamine B assay; format: functional, cell-based; details: NCI-H460, 4 h; method in brief: as §3
[31] = system: NCI-H460; assay: Cytotoxicity against human H460 cells in hypoxic condition after 4 hrs by sulforhodamine B assay; format: functional, cell-based; details: NCI-H460, 4 h; method in brief: as §3
[32] = system: NCI-H460; assay: Hypoxic cytotoxicity ratio, IC50 for human H460 cells in oxic condition to IC50 for human H460 cells in hypoxic condition; format: functional; method in brief: as §3
[33] = system: PC-3; assay: Cytotoxicity against human PC3 cells in oxic condition after 4 hrs by sulforhodamine B assay; format: functional, cell-based; details: PC-3, 4 h; method in brief: as §3
[34] = system: PC-3; assay: Cytotoxicity against human PC3 cells in hypoxic condition after 4 hrs by sulforhodamine B assay; format: functional, cell-based; details: PC-3, 4 h; method in brief: as §3
[35] = system: PC-3; assay: Hypoxic cytotoxicity ratio, IC50 for human PC3 cells in oxic condition to IC50 for human PC3 cells in hypoxic condition; format: functional; method in brief: as §3
[36] = system: A-375; assay: Cytotoxicity against human A375 cells in oxic condition after 4 hrs by sulforhodamine B assay; format: functional, cell-based; details: A-375, 4 h; method in brief: as §3
[37] = system: A-375; assay: Cytotoxicity against human A375 cells in hypoxic condition after 4 hrs by sulforhodamine B assay; format: functional, cell-based; details: A-375, 4 h; method in brief: as §3
[38] = system: A-375; assay: Hypoxic cytotoxicity ratio, IC50 for human A375 cells in oxic condition to IC50 for human A375 cells in hypoxic condition; format: functional; method in brief: as §3
[39] = system: HT-29; assay: Cytotoxicity against human HT-29 cells assessed as surviving fraction in oxic condition at 30 uM by clonogenic assay; format: functional; method in brief: as §1

## CN(C)CCOc1ccc2[nH]c(C(=O)N3CC(CCl)c4c3cc([N+](=O)[O-])c3cc(S(N)(=O)=O)ccc43)cc2c1 (configuration not stated)
[1]
  C10: 0.4 µM
[2]
  Ratio IC50: 125
[3]
  Activity: Non-toxic
[4]
  Activity: 2.7
[5]
  Activity: inactive
[6]
  IC50: 6900 nM
[7]
  IC50: 0.028 nM
[8]
  Ratio IC50: 275
[9]
  IC50: 4600 nM
[10]
  IC50: 0.018 nM
[11]
  Ratio IC50: 330
[12]
  IC50: 1700 nM
[13]
  IC50: 15 nM
[14]
  Ratio IC50: 110
[15]
  IC50: 500 nM
[16]
  IC50: 3 nM
[17]
  Ratio IC50: 240
[18]
  IC50: 1700 nM
[19]
  IC50: 34 nM
[20]
  Ratio IC50: 71
[21]
  IC50: 950 nM
[22]
  IC50: 35 nM
[23]
  Ratio IC50: 30
[24]
  IC50: 860 nM
[25]
  IC50: 6 nM
[26]
  Ratio IC50: 140
[27]
  IC50: 6300 nM
[28]
  IC50: 110 nM
[29]
  Ratio IC50: 180
[30]
  IC50: 3800 nM
[31]
  IC50: 110 nM
[32]
  Ratio IC50: 36
[33]
  IC50: 2900 nM
[34]
  IC50: 37 nM
[35]
  Ratio IC50: 180
[36]
  IC50: 2900 nM
[37]
  IC50: 150 nM
[38]
  Ratio IC50: 19
[39]
  Activity: >10%

## CN(C)CCOc1ccc2[nH]c(C(=O)N3CC(CCl)c4c3cc(N)c3ccc(S(C)(=O)=O)cc43)cc2c1 (configuration not stated)
[6]
  IC50: 18000 nM
[7]
  IC50: 12 nM
[8]
  Ratio IC50: 1.5
[9]
  IC50: 29000 nM
[10]
  IC50: 16 nM
[11]
  Ratio IC50: 1.9

## COC(=O)c1ccc2c3c(cc(N)c2c1)N(C(=O)c1cc2cc(OCCN(C)C)ccc2[nH]1)CC3CCl (configuration not stated)
[6]
  IC50: 7700 nM
[7]
  IC50: 8.3 nM
[8]
  Ratio IC50: 0.91
[9]
  IC50: 8600 nM
[10]
  IC50: 5.7 nM
[11]
  Ratio IC50: 1.7

## COc1cc2cc(C(=O)N3CC(CCl)c4c3cc(N)c3cc(S(N)(=O)=O)ccc43)[nH]c2c(OC)c1OC (configuration not stated)
[6]
  IC50: 41000 nM
[7]
  IC50: 33 nM
[8]
  Ratio IC50: 1.3
[9]
  IC50: 86000 nM
[10]
  IC50: 91 nM
[11]
  Ratio IC50: 1.1

## CN(C)CCOc1ccc2[nH]c(C(=O)N3CC(CCl)c4c3cc([N+](=O)[O-])c3c(C#N)cccc43)cc2c1 (configuration not stated)
[6]
  IC50: 170 nM
[7]
  IC50: 0.1 nM
[8]
  Ratio IC50: 1.7
[9]
  IC50: 120 nM
[10]
  IC50: 0.1 nM
[11]
  Ratio IC50: 1.1

## CC(=O)c1ccc2c3c(cc(N)c2c1)N(C(=O)c1cc2cc(OCCN(C)C)ccc2[nH]1)CC3CCl (configuration not stated)
[6]
  IC50: 11000 nM
[7]
  IC50: 8.2 nM
[8]
  Ratio IC50: 1.4
[9]
  IC50: 7600 nM
[10]
  IC50: 5.6 nM
[11]
  Ratio IC50: 1.5

## COc1cc2cc(C(=O)N3CC(CCl)c4c3cc([N+](=O)[O-])c3cc(S(N)(=O)=O)ccc43)[nH]c2c(OC)c1OC (configuration not stated)
[6]
  IC50: 37000 nM
[7]
  IC50: 3.7 nM
[8]
  Ratio IC50: 10
[9]
  IC50: 43000 nM
[10]
  IC50: 12 nM
[11]
  Ratio IC50: 3.6

## COc1cc2cc(C(=O)N3CC(CCl)c4c3cc([N+](=O)[O-])c3cc(C#N)ccc43)[nH]c2c(OC)c1OC (configuration not stated)
[6]
  IC50: 6400 nM
[7]
  IC50: 1000 nM
[8]
  Ratio IC50: 13
[9]
  IC50: 5300 nM
[10]
  IC50: 2400 nM
[11]
  Ratio IC50: 2.5

## CN(C)CCOc1ccc2[nH]c(C(=O)N3CC(CCl)c4c3cc([N+](=O)[O-])c3c([N+](=O)[O-])cccc43)cc2c1 (configuration not stated)
[6]
  IC50: 4100 nM
[7]
  IC50: 1.4 nM
[8]
  Ratio IC50: 2.9
[9]
  IC50: 2800 nM
[10]
  IC50: 1.3 nM
[11]
  Ratio IC50: 2.2
